Laboratory results taken from ChEMBL document CHEMBL1148734, “Structure-activity relationships of phenyl-furanyl-rhodanines as inhibitors of RNA polymerase with antibacterial activity on biofilms” (J Med Chem, 2007).
In brackets after ≈: the same amount, converted by molar mass. Activity calls are given as the source filed them. The rule behind the calls is not given here.

Experiments:
Staphylococcus aureus [1] = assay: Antibacterial activity against multidrug resistant Staphylococcus aureus 49589; assay type: functional
Summary of the method: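 Broth microdilution MIC following CLSI. Compounds were predissolved in DMSO and tested as serial 2-fold dilutions at final 100 to 0.4 µg/mL. Inoculum was 5 × 10⁵ CFU/mL, and plates were read after 18 h at 37 °C.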

[2] = test system: Staphylococcus epidermidis; assay: Antibacterial activity against Staphylococcus epidermidis CIP 105777; assay type: functional
Escherichia coli [3] = assay: Antibacterial activity against Escherichia coli tolC CGSC 5633; assay type: functional
Escherichia coli [4] = assay: Inhibition of RNA polymerase sigma-70 transcription in Escherichia coli at 10 uM; assay type: functional
CHO = assay: Cytotoxicity against CHO cells; assay type: cell-based, Cricetulus griseus; conditions: chinese hamster
Summary of the method: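 CHO cells grown in RPMI with 5% fetal calf serum, then exposed to compounds 24 h at 37 °C without serum. MTT added at 300 µg/mL final, 3 h at 37 °C dark; acidified isopropanol added, 1 h at room temperature; OD at 595 nm.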

Staphylococcus aureus [5] = assay: Antibacterial activity against Staphylococcus aureus CIP 76.25; assay type: functional
Bacillus anthracis = assay: Antibacterial activity against Bacillus anthracis 9131; assay type: functional
[6] = test system: Staphylococcus epidermidis; assay: Antibacterial activity against Staphylococcus epidermidis RP62A; assay type: functional
Streptococcus pneumoniae = assay: Antibacterial activity against Streptococcus pneumoniae CIP 103566; assay type: functional
Clostridioides difficile = assay: Antibacterial activity against Clostridium difficile DSM 1296; assay type: functional

CC[C@H]1OC(=O)[C@H](C)[C@@H](O[C@H]2C[C@@](C)(OC)[C@@H](O)[C@H](C)O2)[C@H](C)[C@@H](O[C@@H]2O[C@H](C)C[C@H](N(C)C)[C@H]2O)[C@](C)(O)C[C@@H](C)C(=O)[C@H](C)[C@@H](O)[C@]1(C)O
Activity (Staphylococcus aureus [1]): inactive

O=C(O)c1cccc(-c2ccc(C=C3C(=O)c4ccccc4C3=O)o2)c1
MIC [2]: 50 µg/mL (≈ 145 µM)
MIC (Escherichia coli [3]): 50 µg/mL (≈ 145 µM)
inhibition at 10 µM (Escherichia coli [4]): 72%
Activity (CHO): 50 µg/mL

CC(=O)/N=C1\NC(=O)/C(=C/c2ccc(-c3ccc(C(=O)O)cc3)o2)S1
MIC [2]: ≥ 100 µg/mL
MIC (Escherichia coli [3]): ≥ 100 µg/mL
inhibition at 10 µM (Escherichia coli [4]): 98%
Activity (CHO): >= 100 ug ml-1

C#CCN1C(=O)S/C(=C\c2ccc(-c3ccc(C(=O)O)cc3)o2)C1=O
MIC [2]: > 100 µg/mL
MIC (Escherichia coli [3]): > 100 µg/mL
inhibition at 10 µM (Escherichia coli [4]): 100%
Activity (CHO): >= 100 ug ml-1

C=CCN1C(=O)/C(=C/c2ccc(-c3cc(N)cc(C(=O)O)c3)o2)SC1=S
MIC [2]: ≥ 100 µg/mL
MIC (Escherichia coli [3]): ≥ 100 µg/mL
inhibition at 10 µM (Escherichia coli [4]): 71%
Activity (CHO): >= 100 ug ml-1

CCN1CCN(C(=O)N[C@@H](C(=O)N[C@@H]2C(=O)N3[C@@H]2SC(C)(C)[C@@H]3C(=O)O)c2ccccc2)C(=O)C1=O
Activity (Staphylococcus aureus [1]): inactive

CC1COc2c(N3CCN(C)CC3)c(F)cc3c(=O)c(C(=O)O)cn1c23 (centres undefined)
Activity (Staphylococcus aureus [1]): inactive

GENTAMICIN
Activity (Staphylococcus aureus [1]): inactive

O=C1NC(=O)/C(=C/c2ccc(-c3ccc(C(=O)O)cc3)o2)N1
MIC [2]: ≥ 100 µg/mL
MIC (Escherichia coli [3]): ≥ 100 µg/mL
inhibition at 10 µM (Escherichia coli [4]): 55%
Activity (CHO): >= 100 ug ml-1

CC(=O)O[C@H]1C[C@@]2(C)[C@@H](C[C@@H](O)[C@H]3[C@@]4(C)CC[C@@H](O)[C@@H](C)[C@@H]4CC[C@@]32C)/C1=C(\CCC=C(C)C)C(=O)O
Activity (Staphylococcus aureus [1]): Active

COCCN1C(=O)N/C(=C\c2ccc(-c3cccc(C(=O)O)c3)o2)C1=O
MIC [2]: ≥ 100 µg/mL
MIC (Escherichia coli [3]): ≥ 100 µg/mL
inhibition at 10 µM (Escherichia coli [4]): 85%
Activity (CHO): >= 100 ug ml-1

C=CCN1C(=O)/C(=C/c2ccc(-c3cccc(Cl)c3)o2)SC1=S
MIC [2]: ≥ 100 µg/mL
MIC (Escherichia coli [3]): 12.5 µg/mL (≈ 34.5 µM)
inhibition at 10 µM (Escherichia coli [4]): 76%
Activity (CHO): >= 100 ug ml-1

O=C(O)CN1C(=O)/C(=C/c2ccc(-c3cccc(C(=O)O)c3)o2)SC1=S
MIC [2]: ≥ 100 µg/mL
MIC (Escherichia coli [3]): ≥ 100 µg/mL
inhibition at 10 µM (Escherichia coli [4]): 17%
Activity (CHO): >= 100 ug ml-1

C=CCN1C(=O)/C(=C/c2ccc(-c3cccc(C(F)(F)F)c3)o2)SC1=S
MIC [2]: ≥ 100 µg/mL
MIC (Escherichia coli [3]): ≥ 100 µg/mL
Activity (CHO): >= 100 ug ml-1

C=CCN1C(=O)/C(=C/c2ccc(-c3ccc([N+](=O)[O-])cc3)o2)SC1=S
MIC [2]: ≥ 100 µg/mL
MIC (Escherichia coli [3]): ≥ 100 µg/mL
inhibition at 10 µM (Escherichia coli [4]): 3%
Activity (CHO): >= 100 ug ml-1

CCn1cc(C(=O)O)c(=O)c2cc(F)c(N3CCNCC3)cc21
Activity (Staphylococcus aureus [1]): inactive

O=C(O)c1ccc(-c2ccc(/C=C3\Sc4ccccc4C3=O)o2)cc1
MIC [2]: > 100 µg/mL
MIC (Escherichia coli [3]): > 100 µg/mL
inhibition at 10 µM (Escherichia coli [4]): 30%
Activity (CHO): >= 100 ug ml-1

C=CCN1C(=O)/C(=C/c2ccc(Cc3ccc(C(=O)O)cc3)o2)SC1=S
MIC [2]: ≥ 100 µg/mL
MIC (Escherichia coli [3]): ≥ 100 µg/mL
inhibition at 10 µM (Escherichia coli [4]): 63%
Activity (CHO): >= 100 ug ml-1

CCC[C@@H]1C[C@@H](C(=O)N[C@@H]([C@H]2O[C@H](SC)[C@H](O)[C@@H](O)[C@H]2O)[C@H](C)Cl)N(C)C1
Activity (Staphylococcus aureus [1]): inactive

Cc1onc(-c2ccccc2)c1C(=O)N[C@@H]1C(=O)N2[C@@H]1SC(C)(C)[C@@H]2C(=O)O
Activity (Staphylococcus aureus [1]): inactive

CN(C)[C@@H]1C(O)=C(C(N)=O)C(=O)[C@@]2(O)C(O)=C3C(=O)c4c(O)cccc4[C@@](C)(O)[C@H]3C[C@@H]12
Activity (Staphylococcus aureus [1]): inactive

C=CCN1C(=O)/C(=C/c2ccc(-c3ccc4c(c3)C(=O)OC4)o2)SC1=S
MIC [2]: ≥ 100 µg/mL
MIC (Escherichia coli [3]): ≥ 100 µg/mL
inhibition at 10 µM (Escherichia coli [4]): 5%
Activity (CHO): 50 µg/mL

NCC[C@H](O)C(=O)N[C@@H]1C[C@H](N)[C@@H](O[C@H]2O[C@H](CN)[C@@H](O)[C@H](O)[C@H]2O)[C@H](O)[C@H]1O[C@H]1O[C@H](CO)[C@@H](O)[C@H](N)[C@H]1O
Activity (Staphylococcus aureus [1]): inactive

C=CCN1C(=O)/C(=C/c2ccc(-c3ccc(C(=O)NO)cc3)o2)SC1=S
MIC (Staphylococcus aureus [5]): ≥ 100 µg/mL
MIC [2]: ≥ 100 µg/mL
MIC (Bacillus anthracis): 50 µg/mL (≈ 129 µM)
MIC (Escherichia coli [3]): 25 µg/mL (≈ 64.7 µM)
MIC [6]: ≥ 100 µg/mL
MIC (Streptococcus pneumoniae): 25 µg/mL (≈ 64.7 µM)
inhibition at 10 µM (Escherichia coli [4]): 100%
Activity (CHO): >= 100 ug ml-1
MIC (Clostridioides difficile): ≥ 100 µg/mL
MIC (Staphylococcus aureus [1]): ≥ 100 µg/mL

O=C1NC(=S)S/C1=C\c1ccc(-c2ccc(C(=O)O)cc2)o1
MIC [2]: ≥ 100 µg/mL
MIC (Escherichia coli [3]): ≥ 100 µg/mL
inhibition at 10 µM (Escherichia coli [4]): 82%
Activity (CHO): >= 100 ug ml-1

C=CCN1C(=O)/C(=C/c2ccc(-c3ccccc3C(=O)O)o2)SC1=S
MIC [2]: ≥ 100 µg/mL
MIC (Escherichia coli [3]): ≥ 100 µg/mL
inhibition at 10 µM (Escherichia coli [4]): 72%
Activity (CHO): >= 100 ug ml-1

C[C@@H]1O[C@@H]1P(=O)(O)O
Activity (Staphylococcus aureus [1]): Active

CN1C(=O)/C(=C/c2ccc(-c3cccc(C(=O)O)c3)o2)SC1=S
MIC [2]: > 100 µg/mL
MIC (Escherichia coli [3]): > 100 µg/mL
inhibition at 10 µM (Escherichia coli [4]): 89%
Activity (CHO): >= 100 ug ml-1

C=CCN1C(=O)S/C(=C\c2ccc(-c3ccc(C(=O)O)cc3)o2)C1=O
MIC [2]: ≥ 100 µg/mL
MIC (Escherichia coli [3]): ≥ 100 µg/mL
inhibition at 10 µM (Escherichia coli [4]): 75%
Activity (CHO): >= 100 ug ml-1

CO[C@H]1/C=C/O[C@@]2(C)Oc3c(C)c(O)c4c(O)c(c(/C=N/N5CCN(C)CC5)c(O)c4c3C2=O)NC(=O)/C(C)=C\C=C\[C@H](C)[C@H](O)[C@@H](C)[C@@H](O)[C@@H](C)[C@H](OC(C)=O)[C@@H]1C
Activity (Staphylococcus aureus [1]): inactive

Cc1nnc(SCC2=C(C(=O)O)N3C(=O)[C@@H](NC(=O)Cn4cnnn4)[C@H]3SC2)s1
Activity (Staphylococcus aureus [1]): inactive

C=CCN1C(=O)/C(=C/c2ccc(-c3ccc(C(=O)OC)cc3)o2)SC1=S
MIC [2]: ≥ 100 µg/mL
MIC (Escherichia coli [3]): ≥ 100 µg/mL
inhibition at 10 µM (Escherichia coli [4]): 10%
Activity (CHO): >= 100 ug ml-1

CN[C@H](CC(C)C)C(=O)N[C@H]1C(=O)N[C@@H](CC(N)=O)C(=O)N[C@H]2C(=O)N[C@H]3C(=O)N[C@H](C(=O)N[C@H](C(=O)O)c4cc(O)cc(O)c4-c4cc3ccc4O)[C@H](O)c3ccc(c(Cl)c3)Oc3cc2cc(c3O[C@@H]2O[C@H](CO)[C@@H](O)[C@H](O)[C@H]2O[C@H]2C[C@](C)(N)[C@H](O)[C@H](C)O2)Oc2ccc(cc2Cl)[C@H]1O
Activity (Staphylococcus aureus [1]): Active

CC1(C)S[C@@H]2[C@H](NC(=O)Cc3ccccc3)C(=O)N2[C@H]1C(=O)O
Activity (Staphylococcus aureus [1]): inactive

C=CCN1C(=O)/C(=C/c2ccc(-c3cccc(N)c3)o2)SC1=S
MIC [2]: ≥ 100 µg/mL
MIC (Escherichia coli [3]): ≥ 100 µg/mL
inhibition at 10 µM (Escherichia coli [4]): 11%
Activity (CHO): >= 100 ug ml-1

C=CCN1C(=O)/C(=C/c2ccc(-c3ccc(S(=O)(=O)O)cc3)o2)SC1=S
MIC [2]: ≥ 100 µg/mL
MIC (Escherichia coli [3]): ≥ 100 µg/mL
inhibition at 10 µM (Escherichia coli [4]): 9%
Activity (CHO): >= 100 ug ml-1

C=CCN1C(=O)/C(=C/c2ccc(-c3ccc(OP(=O)(O)O)cc3)o2)SC1=S
MIC [2]: ≥ 100 µg/mL
MIC (Escherichia coli [3]): ≥ 100 µg/mL
Activity (CHO): 50 µg/mL

CC1(C)S[C@@H]2[C@H](NC(=O)[C@H](N)c3ccc(O)cc3)C(=O)N2[C@H]1C(=O)O
Activity (Staphylococcus aureus [1]): inactive

NC[C@H]1O[C@H](O[C@H]2[C@H](O)[C@@H](O[C@H]3O[C@H](CO)[C@@H](O)[C@H](N)[C@H]3O)[C@H](N)C[C@@H]2N)[C@H](N)C[C@@H]1O
Activity (Staphylococcus aureus [1]): inactive
